Data reported in PMC8301577 (Clinical and Translational Science, 2021).
Values joined by “and” are separate entries in the source; they are usually repeats but may differ in a detail not shown here. Equal entries are not always repeated. “Also recorded” adds a separate entry of the source.

What was measured:
Single-dose = assay type: in vivo, human; details: for CL: single oral dose 1 mg trandolapril, mean
healthy volunteers = experiment: Single-dose; assay type: in vivo, human
Outline: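 Healthy non-smoking volunteers (8 CES1 G143E heterozygotes, 11 noncarriers) fasted overnight, then took a single 1 mg oral test compound dose with 240 ml water and fasted until 4 h post-dose. The maximal post-dose reduction was taken; mean ± SD.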

[1] = Stability of QC samples in human plasma; assay type: physicochemical; details: autosampler 4°C for 48 h or 3 successive freeze (−20°C) and thaw cycles
Outline: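 Plasma QC samples held both analytes at 30, 300 and 1000 pg/ml, five replicates each. They were extracted by solid phase with deuterated internal standards and quantified by LC-MS/MS. Processed samples were tested after 48 h in the autosampler at 4°C, and QC samples after three freeze (−20°C)/thaw cycles, following FDA bioanalytical validation guidance.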

CES1 G143E = details: cells transfected with the variant; cited from earlier work
ACE = details: cited from earlier work
[2] = cited from earlier work
[3] = G/E, individual subjects (n=8), single oral dose 1 mg
[4] = G/G, individual subjects (n=11), single oral dose 1 mg
[5] = Mean ± SD (G/E), n=8, single oral dose 1 mg
[6] = Mean ± SD (G/G), n=11, single oral dose 1 mg

With CCOC(=O)[C@H](CCc1ccccc1)N[C@@H](C)C(=O)N1[C@H](C(=O)O)C[C@H]2CCCC[C@@H]21 [Trandolapril] the CL (Single-dose; CES1 143G/E (n=8)) was 1027.58 L/h, the CL (Single-dose; CES1 143G/G (n=11)) was 893.90 L/h and the “DBP Max reduction” value (healthy volunteers; [3]) was 10 and 11 and 3 and 15 and 21 and 6 and 13. The “Heart rate Max reduction” value (healthy volunteers; [3]) was 20 and 11 and 17 and 7 and 3 and 4 and 18, the “SBP Max reduction” value (healthy volunteers; [3]) was 11 and 12 and 6 and 5 and 4 and 33 and the “DBP Max reduction” value (healthy volunteers; [4]) was 19 and 23 and 8 and 30 and 5 and 14 and 7 and 15 and 13. The “Heart rate Max reduction” value (healthy volunteers; [4]) was 3 and −1 and 6 and 24 and 4 and −3 and 7 and 10 and 30 and 9, the “SBP Max reduction” value (healthy volunteers; [4]) was 32 and 23 and 10 and 16 and 12 and 7 and 5 and 11 and the “DBP Max reduction” value (healthy volunteers; [5]) was 12 ± 6. For the same compound, the “Heart rate Max reduction” value (healthy volunteers; [5]) was 12 ± 7, the “SBP Max reduction” value (healthy volunteers; [5]) was 11 ± 9 and the “DBP Max reduction” value (healthy volunteers; [6]) was 15 ± 7. The “Heart rate Max reduction” value (healthy volunteers; [6]) was 9 ± 10, the “SBP Max reduction” value (healthy volunteers; [6]) was 14 ± 8 and the “average maximum reduction of SBP in carriers less than in noncarriers” value (healthy volunteers; abstract, not statistically significant) was ~ 22%. The “changes in heart rate after trandolapril administration” value (healthy volunteers; noncarrier and carrier group) was “no significant changes”, the “time of maximal reduction of SBP and DBP after dosing” value (healthy volunteers; noncarrier group, single oral dose 1 mg) was 6 to 8 h and the “maximum reduction of DBP in carrier group as percent of noncarrier group” value (healthy volunteers; p = 0.26, not statistically significant) was 80.0%. For the same compound, the “maximum reduction of SBP in carrier group as percent of noncarrier group” value (healthy volunteers; p = 0.54, not statistically significant) was 78.6%, the “stability of processed and QC samples” value [1] was “stable” and the “catalytic activity of CES1 G143E on trandolapril activation” value (CES1 G143E) was “abolished; also recorded: completely impaired”.

In the case of C[C@H](N[C@@H](CCc1ccccc1)C(=O)O)C(=O)N1[C@H](C(=O)O)C[C@H]2CCCC[C@@H]21 [Trandolaprilat, trandolaprilat], the “decrease of Cmax in G143E carriers relative to noncarriers” value (Single-dose; 1 mg oral trandolapril, p = 0.17, not statistically significant) is reported as 20%, the “decrease of AUC0–72 h in G143E carriers relative to noncarriers” value (Single-dose; 1 mg oral trandolapril, p = 0.33, not statistically significant) is reported as 15% and the CL (Single-dose; CES1 143G/E (n=8)) is reported as 9.96 L/h. For the same compound, the CL (Single-dose; CES1 143G/G (n=11)) was 12.20 L/h, the Tmax (Single-dose; human, plasma, po, 1 mg) was 6.7 h and the “stability of processed and QC samples” value [1] was “stable”. The “potency at inhibiting ACE relative to parent compound trandolapril” value (ACE) was “approximately eight times more potent”.

For CCOC(=O)[C@H](CCc1ccccc1)N[C@@H](C)C(=O)N1CCC[C@H]1C(=O)O [enalapril], the “difference of PK parameters between G143E carriers and controls” value ([2]; Danish volunteers, 6 carriers and 16 noncarriers) is given as “no significant difference”.

In the case of C[C@H](N[C@@H](CCc1ccccc1)C(=O)O)C(=O)N1CCC[C@H]1C(=O)O [enalaprilat], the “decrease of AUC0‐∞ in G143E carriers” value ([2]; Finnish subjects, carriers = 10, noncarriers = 12, p = 0.049) is given as 20%.

For COC(=O)C(c1ccccc1)C1CCCCN1 (centres unmarked) [methylphenidate], the “mean AUC0‐∞ higher in G143E carriers than in controls” value ([2]; Danish volunteers, 6 carriers and 16 noncarriers, p < 0.0001) is given as 152.4%.

In the case of CCOC(=O)[C@H](CCc1ccccc1)N[C@@H](C)C(=O)N1Cc2ccccc2C[C@H]1C(=O)O [quinapril], the “impact of G143E on PKs” value ([2]; Finnish subjects, carriers = 10, noncarriers = 12) is given as “no significant impact”.
